# ChEMBL document CHEMBL4616691 (ACS Med Chem Lett, 2020)
# Calls of active or inactive are those of the source. The rule behind the calls is not given here.
# Key:
# [1] = Inhibition of NPC1/VDAC1 in HUVEC cells assessed as reduction in cell proliferation pretreated for 24 hrs followed by [3H]thymidine incorporation by scintillation counter method; assay type: cell-based; settings: Homo sapiens
# Outline: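 HUVEC proliferation read by [³H]-thymidine incorporation, giving IC50. Mean ± SD of three independent experiments, each run in triplicate.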
# [2] = Thermodynamic solubility in 0.001N HCl by HPLC analysis; assay type: physicochemical; settings: for solubility thermodynamic: 0.001N HCl, read-out: Therm_solubility
# Outline: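 Thermodynamic solubility measured in 0.001 N HCl (pH 3), chosen to resemble acidic gastric fluid. Dissolved compound quantified by HPLC and reported in […].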
# Cytochrome P450 3A4 = Cytochrome P450 3A4 (Homo sapiens, UniProt P08684); assay: Inhibition of CYP3A4 (unknown origin); assay type: ADME
# HUVEC [3] = assay: Inhibition of NPC1/VDAC1 in HUVEC cells assessed as inhibition of tube formation at 3 uM measured after 24 hrs by Calcein-AM staining based fluorescence microscopy analysis relative to control; assay type: cell-based; settings: Homo sapiens
# Outline: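 HUVECs seeded on Matrigel-coated wells and treated with DMSO or 3 μM compound for 24 h. Networks stained with Calcein-AM and imaged by fluorescence microscopy. Total tube length quantified from the images against DMSO control. Mean ± SD of three independent experiments.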
# [4] = target: T1, NPC intracellular cholesterol transporter 1 (Homo sapiens) (UniProt O15118); assay: Inhibition of NPC1 in HUVEC cells assessed as accumulation of cholesterol in perinuclear structure at 0.2 uM incubated for 24 hrs by filipin staining based confocal microscopy analysis; assay type: cell-based
# T1 sequence (whole entry): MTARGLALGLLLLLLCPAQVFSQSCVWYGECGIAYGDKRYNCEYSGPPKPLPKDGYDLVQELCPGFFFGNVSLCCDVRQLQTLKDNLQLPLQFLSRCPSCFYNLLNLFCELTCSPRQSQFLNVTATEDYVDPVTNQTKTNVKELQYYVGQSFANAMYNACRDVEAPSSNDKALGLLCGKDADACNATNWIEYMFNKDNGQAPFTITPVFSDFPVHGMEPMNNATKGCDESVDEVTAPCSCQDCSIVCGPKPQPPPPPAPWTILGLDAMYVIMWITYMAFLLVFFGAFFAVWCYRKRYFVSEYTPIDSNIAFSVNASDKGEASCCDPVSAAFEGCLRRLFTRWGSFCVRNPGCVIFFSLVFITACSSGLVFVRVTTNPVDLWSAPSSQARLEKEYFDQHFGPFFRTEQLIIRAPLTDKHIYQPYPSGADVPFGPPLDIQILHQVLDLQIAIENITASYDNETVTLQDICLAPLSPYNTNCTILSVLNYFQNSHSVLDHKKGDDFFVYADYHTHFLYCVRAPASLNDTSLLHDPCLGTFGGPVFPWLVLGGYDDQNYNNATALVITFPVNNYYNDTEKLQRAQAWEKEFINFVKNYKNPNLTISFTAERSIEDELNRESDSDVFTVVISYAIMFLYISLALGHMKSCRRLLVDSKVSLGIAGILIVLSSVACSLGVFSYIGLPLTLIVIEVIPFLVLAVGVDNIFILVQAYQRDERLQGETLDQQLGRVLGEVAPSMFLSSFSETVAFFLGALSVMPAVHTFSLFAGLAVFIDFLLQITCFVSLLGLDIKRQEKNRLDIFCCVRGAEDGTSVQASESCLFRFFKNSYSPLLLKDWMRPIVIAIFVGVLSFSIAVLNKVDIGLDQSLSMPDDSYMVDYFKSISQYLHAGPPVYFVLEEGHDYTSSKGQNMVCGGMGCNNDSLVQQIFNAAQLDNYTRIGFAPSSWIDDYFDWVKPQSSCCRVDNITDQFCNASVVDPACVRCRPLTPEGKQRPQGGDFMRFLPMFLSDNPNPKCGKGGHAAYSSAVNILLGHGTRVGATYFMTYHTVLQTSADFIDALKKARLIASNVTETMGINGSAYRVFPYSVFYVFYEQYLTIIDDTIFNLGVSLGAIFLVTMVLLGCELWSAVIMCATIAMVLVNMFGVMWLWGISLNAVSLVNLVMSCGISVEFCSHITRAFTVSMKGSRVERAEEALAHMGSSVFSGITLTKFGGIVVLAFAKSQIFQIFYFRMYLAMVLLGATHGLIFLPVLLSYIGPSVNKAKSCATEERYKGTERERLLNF
# Outline: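 Primary HUVECs incubated 24 h with 0.2 μM compound or DMSO. Intracellular cholesterol stained with filipin and imaged by confocal fluorescence microscopy, 25x objective.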
# [5] = target: AMP-activated protein kinase, AMPK (Homo sapiens) (UniProt P54646+O43741+P54619+Q9UGJ0+Q9Y478+Q13131+Q9UGI9); assay: Activation of AMPK in HUVEC cells assessed as phosphorylation of acetyl CoA carboxylase measured after 24 hrs by Western blot analysis; assay type: cell-based
# Outline: (§1)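 HUVECs exposed to test compound at 0.05, 0.25, 0.5, 1 or 2 μM, or DMSO vehicle, for 24 h. Lysates probed by western blot for VEGFR2, phospho- and total ACC, phospho- and total S6K, with β-actin as loading reference.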
# [6] = target: Serine/threonine-protein kinase mTOR (Homo sapiens) (UniProt P42345); assay: Inhibition of mTOR in HUVEC cells assessed as reduction in phosphorylation of p70S6K measured after 24 hrs by Western blot analysis; assay type: cell-based; outline: as §1
# [7] = target: Vascular endothelial growth factor receptor 2 (Homo sapiens) (UniProt P35968); assay: Inhibition of VEGFR2 glycosylation in HUVEC cells assessed as disappearance of VEGFR2 at 0.5 to 2 uM measured after 24 hrs by Western blot analysis; assay type: cell-based; outline: as §1
# HUVEC [8] = assay: Effect on VEGFR2 localization in human HUVEC cells assessed as accumulation of VEGFR2 in perinuclear region at 2 uM by DAPI staining based confocal micrscopy; assay type: functional, cell-based
# Outline: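 HUVECs treated with DMSO or 2 μM compound. Cells immunostained for VEGFR2 (green) and Golgi marker GM130 (red), nuclei counterstained with DAPI. Imaged by confocal microscopy, scoring perinuclear VEGFR2 and its colocalization with GM130.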
# Sequence of Cytochrome P450 3A4 (P08684 whole entry): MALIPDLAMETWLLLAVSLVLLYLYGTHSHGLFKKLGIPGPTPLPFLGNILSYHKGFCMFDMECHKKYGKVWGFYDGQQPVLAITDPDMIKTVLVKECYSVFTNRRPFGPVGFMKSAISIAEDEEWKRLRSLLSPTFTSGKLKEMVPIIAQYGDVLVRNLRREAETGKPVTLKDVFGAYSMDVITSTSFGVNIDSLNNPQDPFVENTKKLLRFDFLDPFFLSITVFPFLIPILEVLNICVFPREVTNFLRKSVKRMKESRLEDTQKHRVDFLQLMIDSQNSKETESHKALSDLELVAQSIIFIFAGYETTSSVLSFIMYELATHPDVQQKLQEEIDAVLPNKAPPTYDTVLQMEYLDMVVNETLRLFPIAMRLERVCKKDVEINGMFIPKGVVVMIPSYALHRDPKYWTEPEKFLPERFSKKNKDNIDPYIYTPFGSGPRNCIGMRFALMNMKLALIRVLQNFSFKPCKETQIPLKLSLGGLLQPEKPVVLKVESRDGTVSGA
# Sequence of Vascular endothelial growth factor receptor 2 (Homo sapiens) (P35968 whole entry): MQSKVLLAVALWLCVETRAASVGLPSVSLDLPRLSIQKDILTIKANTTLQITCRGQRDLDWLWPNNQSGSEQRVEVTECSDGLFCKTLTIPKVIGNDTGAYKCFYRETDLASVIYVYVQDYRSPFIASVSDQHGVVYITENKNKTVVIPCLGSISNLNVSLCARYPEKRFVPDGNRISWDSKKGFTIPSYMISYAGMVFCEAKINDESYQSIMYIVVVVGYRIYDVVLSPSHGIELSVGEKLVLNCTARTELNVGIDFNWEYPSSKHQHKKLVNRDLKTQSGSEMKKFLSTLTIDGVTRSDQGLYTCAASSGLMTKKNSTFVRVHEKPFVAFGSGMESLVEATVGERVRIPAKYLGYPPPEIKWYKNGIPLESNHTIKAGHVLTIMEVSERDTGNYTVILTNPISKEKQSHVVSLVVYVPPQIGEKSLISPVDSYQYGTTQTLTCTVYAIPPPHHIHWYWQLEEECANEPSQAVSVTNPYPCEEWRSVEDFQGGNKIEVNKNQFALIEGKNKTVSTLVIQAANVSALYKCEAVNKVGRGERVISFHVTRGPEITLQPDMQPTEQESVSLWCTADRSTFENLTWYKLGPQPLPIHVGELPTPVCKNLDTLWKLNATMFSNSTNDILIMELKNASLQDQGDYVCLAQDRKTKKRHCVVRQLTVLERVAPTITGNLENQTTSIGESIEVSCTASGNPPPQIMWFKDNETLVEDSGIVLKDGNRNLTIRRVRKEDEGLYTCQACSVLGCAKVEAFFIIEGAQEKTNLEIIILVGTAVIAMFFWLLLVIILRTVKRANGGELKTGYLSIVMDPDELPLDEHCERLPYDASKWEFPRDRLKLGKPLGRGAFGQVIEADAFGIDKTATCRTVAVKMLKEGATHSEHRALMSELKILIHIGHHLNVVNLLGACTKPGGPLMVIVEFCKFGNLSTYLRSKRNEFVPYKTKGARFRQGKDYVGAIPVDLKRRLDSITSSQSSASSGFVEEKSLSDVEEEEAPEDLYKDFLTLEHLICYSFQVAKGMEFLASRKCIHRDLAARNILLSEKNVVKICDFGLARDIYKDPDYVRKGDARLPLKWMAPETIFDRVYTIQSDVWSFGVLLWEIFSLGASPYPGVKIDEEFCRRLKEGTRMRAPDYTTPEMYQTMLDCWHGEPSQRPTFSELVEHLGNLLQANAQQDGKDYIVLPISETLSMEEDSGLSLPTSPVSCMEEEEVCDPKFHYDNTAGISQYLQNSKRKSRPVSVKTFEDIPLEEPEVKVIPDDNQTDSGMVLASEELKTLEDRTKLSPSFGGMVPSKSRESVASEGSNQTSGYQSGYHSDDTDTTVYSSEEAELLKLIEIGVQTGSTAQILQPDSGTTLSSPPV
Structure (SMILES),solubility thermodynamic [2] [µg/mL],IC50 [1] [nM],other results
CCC(C)n1ncn(-c2ccc(N3CCN(c4ccc(OC[C@@H]5CO[C@@](Cn6cncn6)(c6ccc(Cl)cc6Cl)O5)cc4)CC3)nc2)c1=O (some centres not stated),0.0539,222,
CCC(C)n1ncn(-c2ccc(N3CCN(c4ccc(OC[C@@H]5CO[C@@](Cn6cnnn6)(c6ccc(Cl)cc6Cl)O5)cn4)CC3)cc2)c1=O (some centres not stated),0.951,77.1,IC50 (Cytochrome P450 3A4): > 90000 nM; inhibition (HUVEC [3]): 70%; inhibition [4]: Active; Activity [5]: Dose-dependent effect; inhibition [6]: Dose-dependent effect; inhibition [7]: Active; Activity (HUVEC [8]): Active
CCC(C)n1ncn(-c2ccc(N3CCN(c4ccc(OC[C@@H]5CO[C@@](Cn6ccnc6)(c6ccc(Cl)cc6Cl)O5)cn4)CC3)cc2)c1=O (some centres not stated),2.94,69.1,
CCC(C)n1ncn(-c2ccc(N3CCN(c4ccc(OC[C@@H]5CO[C@@](Cn6ccnc6)(c6ccc(Cl)cc6Cl)O5)cc4)CC3)nc2)c1=O (some centres not stated),7.99,98.5,
CCC(C)n1ncn(-c2ccc(N3CCN(c4ccc(OC[C@@H]5CO[C@@](Cn6ccnc6)(c6ccc(Cl)cc6Cl)O5)cn4)CC3)c(F)c2)c1=O (some centres not stated),125,68,
CCC(C)n1ncn(-c2ccc(N3CCN(c4ccc(OC[C@@H]5CO[C@@](Cn6cnnn6)(c6ccc(Cl)cc6Cl)O5)cc4)CC3)c(F)c2)c1=O (some centres not stated),0.0528,153,IC50 (Cytochrome P450 3A4): > 90000 nM; inhibition [4]: Active
CCC(C)n1ncn(-c2ccc(N3CCN(c4ccc(OC[C@@H]5CO[C@@](Cn6ccnc6)(c6ccc(Cl)cc6Cl)O5)cc4)CC3)c(F)c2)c1=O (some centres not stated),17.2,70.1,
CCC(C)n1ncn(-c2ccc(N3CCN(c4ccc(OC[C@@H]5CO[C@@](Cn6cncn6)(c6ccc(Cl)cc6Cl)O5)nc4)CC3)c(F)c2)c1=O (some centres not stated),0.255,446,
CCC(C)n1ncn(-c2ccc(N3CCN(c4ccc(OC[C@@H]5CO[C@@](Cn6cncn6)(c6ccc(Cl)cc6Cl)O5)nc4)CC3)cc2)c1=O (some centres not stated),0.116,687,
CCC(C)n1ncn(-c2ccc(N3CCN(c4ccc(OC[C@@H]5CO[C@@](Cn6cnnn6)(c6ccc(Cl)cc6Cl)O5)cn4)CC3)c(F)c2)c1=O (some centres not stated),0.708,108,inhibition [4]: Active
CCC(C)n1ncn(-c2ccc(N3CCN(c4ccc(OCC5COC(Cn6cncn6)(c6ccc(Cl)cc6Cl)O5)cc4)CC3)cc2)c1=O (configuration not stated) [ITRACONAZOLE],,,Therm_solubility ([2]; buffer): 0.0101 µg/mL; inhibition [4]: Active; Activity (HUVEC [8]): Active
CCC(C)n1ncn(-c2ccc(N3CCN(c4ccc(OC[C@@H]5CO[C@@](Cn6cncn6)(c6ccc(Cl)cc6Cl)O5)cn4)CC3)cc2)c1=O (some centres not stated),0.114,380,

# Second part, led by results:
solubility thermodynamic [2] [µg/mL],Structure (SMILES),IC50 [1] [nM],other results
0.848,CCC(C)n1ncn(-c2ccc(N3CCN(c4ccc(OC[C@@H]5CO[C@@](Cn6cncn6)(c6ccc(Cl)cc6Cl)O5)cn4)CC3)c(F)c2)c1=O (some centres not stated),173,
0.0291,CCC(C)n1ncn(-c2ccc(N3CCN(c4ccc(OC[C@@H]5CO[C@@](Cn6cncn6)(c6ccc(Cl)cc6Cl)O5)cc4)CC3)c(F)c2)c1=O (some centres not stated),128,
0.321,CCC(C)n1ncn(-c2ccc(N3CCN(c4ccc(OC[C@@H]5CO[C@@](Cn6cnnn6)(c6ccc(Cl)cc6Cl)O5)cc4)CC3)cc2)c1=O (some centres not stated),,inhibition [4]: Active
0.496,CCC(C)n1ncn(-c2ccc(N3CCN(c4ccc(OC[C@@H]5CO[C@@](Cn6cncn6)(c6ccc(Cl)cc6Cl)O5)cc4)CC3)cn2)c1=O (some centres not stated),188,
41.3,CCC(C)n1ncn(-c2ccc(N3CCN(c4ccc(OC[C@@H]5CO[C@@](Cn6ccnc6)(c6ccc(Cl)cc6Cl)O5)cc4)CC3)cn2)c1=O (some centres not stated),636,
6.48,CCC(C)n1ncn(-c2ccc(N3CCN(c4ccc(OC[C@@H]5CO[C@@](Cn6ccnc6)(c6ccc(Cl)cc6Cl)O5)nc4)CC3)cc2)c1=O (some centres not stated),468,
